{"source": "ChEMBL document CHEMBL2346664", "about": "“Synthesis, characterization and in vitro anticancer evaluation of novel 1,2,4-triazolin-3-one derivatives” (2013)", "type_in_all_cases": "functional", "key": {"[1]": {"system": "SK-MEL-5", "assay": "Growth inhibition of human SK-MEL-5 cells assessed as cell growth at 10 '-8 M after 48 hrs by sulforhodamine B assay", "conditions": "SK-MEL-5, 48 h, read-out: Activity"}, "[2]": {"system": "Malme-3M", "assay": "Growth inhibition of human MALME-3M cells assessed as cell growth at 10 '-4 M after 48 hrs by sulforhodamine B assay", "conditions": "read-out: Activity"}, "[3]": {"system": "UO-31", "assay": "Growth inhibition of human UO31 cells assessed as cell growth at 10 '-8 M after 48 hrs by sulforhodamine B assay", "conditions": "UO-31, 48 h, read-out: Activity"}, "[4]": {"system": "NCI-H23", "assay": "Growth inhibition of human NCI-H23 cells assessed as cell growth at 10 '-7 M after 48 hrs by sulforhodamine B assay", "conditions": "NCI-H23, 48 h, read-out: Activity"}, "[5]": {"system": "HCT-15", "assay": "Growth inhibition of human HCT15 cells assessed as cell growth at 10 '-8 M after 48 hrs by sulforhodamine B assay", "conditions": "HCT-15, 48 h, read-out: Activity"}, "[6]": {"system": "SR", "assay": "Growth inhibition of human SR cells assessed as cell growth at 10 '-6 M after 48 hrs by sulforhodamine B assay", "conditions": "read-out: Activity"}, "[7]": {"system": "SNB-75", "assay": "Growth inhibition of human SNB75 cells assessed as cell growth at 10 '-8 M after 48 hrs by sulforhodamine B assay", "conditions": "SNB-75, 48 h, read-out: Activity"}, "[8]": {"system": "OVCAR-8", "assay": "Growth inhibition of human OVCAR8 cells assessed as cell growth at 10 '-4 M after 48 hrs by sulforhodamine B assay", "conditions": "OVCAR-8, 48 h, read-out: Activity"}, "[9]": {"system": "MOLT-4", "assay": "Growth inhibition of human MOLT4 cells assessed as cell growth at 10 '-7 M after 48 hrs by sulforhodamine B assay", "conditions": "MOLT-4, 48 h, read-out: Activity"}, "[10]": {"system": "HOP-92", "assay": "Growth inhibition of human HOP92 cells assessed as cell growth at 10 '-6 M after 48 hrs by sulforhodamine B assay", "conditions": "HOP-92, 48 h, read-out: Activity"}, "[11]": {"assay": "Growth inhibition of human NCI-ADR-RES cells assessed as cell growth at 10 '-8 M after 48 hrs by sulforhodamine B assay", "conditions": "read-out: Activity"}, "[12]": {"system": "NCI-H460", "assay": "Growth inhibition of human NCI-H460 cells assessed as cell growth at 10 '-8 M after 48 hrs by sulforhodamine B assay", "conditions": "NCI-H460, 48 h, read-out: Activity"}, "[13]": {"system": "IGROV-1", "assay": "Growth inhibition of human IGROV1 cells assessed as cell growth at 10 '-6 M after 48 hrs by sulforhodamine B assay", "conditions": "IGROV-1, 48 h, read-out: Activity"}, "[14]": {"system": "SK-OV-3", "assay": "Growth inhibition of human SKOV3 cells assessed as cell growth at 10 '-8 M after 48 hrs by sulforhodamine B assay", "conditions": "SK-OV-3, 48 h, read-out: Activity"}, "[15]": {"system": "MDA-MB-231", "assay": "Growth inhibition of human MDA-MB-231 cells assessed as cell growth at 10 '-5 M after 48 hrs by sulforhodamine B assay", "conditions": "MDA-MB-231, 48 h, read-out: Activity"}, "[16]": {"system": "SN12C", "assay": "Growth inhibition of human SN12C cells after 48 hrs by sulforhodamine B assay"}, "[17]": {"system": "PC-3", "assay": "Growth inhibition of human PC3 cells assessed as cell growth at 10 '-7 M after 48 hrs by sulforhodamine B assay", "conditions": "PC-3, 48 h, read-out: Activity"}, "[18]": {"system": "CAKI-1", "assay": "Growth inhibition of human CAKI-1 cells assessed as cell growth at 10 '-5 M after 48 hrs by sulforhodamine B assay", "conditions": "CAKI-1, 48 h, read-out: Activity", "summary_of_the_method": "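Percent growth at each of the five concentrations of the 48 h continuous-exposure NCI SRB screen. Drug stocks were in DMSO at 400× the top final concentration and diluted in medium with gentamicin. Growth was calculated as [(Ti-Tz)/(C-Tz)]×100 when Ti ≥ Tz, or [(Ti-Tz)/Tz]×100 when Ti < Tz. Tz plates were fixed at drug addition; untreated wells served as control. Absorbance was read at 515 nm.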"}, "[19]": {"system": "SK-OV-3", "assay": "Growth inhibition of human SKOV3 cells after 48 hrs by sulforhodamine B assay", "conditions": "SK-OV-3, 48 h"}, "[20]": {"system": "M14", "assay": "Growth inhibition of human M14 cells assessed as cell growth at 10 '-4 M after 48 hrs by sulforhodamine B assay", "conditions": "M14, 48 h, read-out: Activity"}, "[21]": {"system": "MDA-MB-468", "assay": "Growth inhibition of human MDA-MB-468 cells assessed as cell growth at 10 '-5 M after 48 hrs by sulforhodamine B assay", "conditions": "MDA-MB-468, 48 h, read-out: Activity"}, "[22]": {"system": "TK-10", "assay": "Growth inhibition of human TK10 cells assessed as cell growth at 10 '-7 M after 48 hrs by sulforhodamine B assay", "conditions": "TK-10, 48 h, read-out: Activity"}, "[23]": {"system": "MOLT-4", "assay": "Growth inhibition of human MOLT4 cells assessed as cell growth at 10 '-5 M after 48 hrs by sulforhodamine B assay", "conditions": "MOLT-4, 48 h, read-out: Activity"}, "[24]": {"system": "NCI-H522", "assay": "Growth inhibition of human NCI-H522 cells assessed as cell growth at 10 '-4 M after 48 hrs by sulforhodamine B assay", "conditions": "NCI-H522, 48 h, read-out: Activity"}, "[25]": {"system": "U-251", "assay": "Growth inhibition of human U251 cells assessed as cell growth at 10 '-6 M after 48 hrs by sulforhodamine B assay", "conditions": "U-251, 48 h, read-out: Activity"}, "[26]": {"system": "SK-MEL-2", "assay": "Growth inhibition of human SK-MEL-2 cells assessed as cell growth at 10 '-7 M after 48 hrs by sulforhodamine B assay", "conditions": "SK-MEL-2, 48 h, read-out: Activity"}, "[27]": {"system": "HL-60(TB)", "assay": "Growth inhibition of human HL-60(TB) cells assessed as cell growth at 10 '-8 M after 48 hrs by sulforhodamine B assay", "conditions": "HL-60, 48 h, read-out: Activity", "summary_of_the_method": "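Five-dose NCI protocol with final concentrations of 0.01–100 µM and drug diluted from a DMSO stock (400× the top concentration) in medium with gentamicin. Cells were pre-incubated 24 h, then exposed 48 h at 37 °C. Suspension cells were fixed with 16% final TCA, SRB-stained and read at 515 nm. Percentage growth at each level was [(Ti−Tz)/(C−Tz)]×100, or [(Ti−Tz)/Tz]×100 when Ti < Tz.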"}, "[28]": {"system": "UO-31", "assay": "Growth inhibition of human UO31 cells assessed as cell growth at 10 '-4 M after 48 hrs by sulforhodamine B assay", "conditions": "UO-31, 48 h, read-out: Activity"}, "[29]": {"system": "786-0", "assay": "Growth inhibition of human 786-0 cells after 48 hrs by sulforhodamine B assay", "conditions": "786-0, 48 h", "summary_of_the_method": "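NCI 60-cell-line five-dose screen at 0.01, 0.1, 1, 10 and 100 µM final. Cells were plated at 5,000–40,000/well and grown 24 h at 37 °C, 5% CO2, then exposed to drug continuously for 48 h. Adherent cells were fixed with cold TCA (10% final) and stained with SRB; absorbance read at 515 nm. GI50 is the concentration where [(Ti-Tz)/(C-Tz)]×100 = 50, with Tz plates fixed at drug addition.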"}, "[30]": {"conditions": "read-out: LD50 (the source's name)"}}, "data": [{"smiles": "Cc1cc(=O)oc2cc(OCCn3c(C)nn(-c4ccc(Cl)cc4)c3=O)ccc12", "values": [{"measurement": "growth at 0.01 µM", "setting": "[1]", "result": 97, "unit": "%"}, {"measurement": "growth at 100 µM", "setting": "[2]", "result": 41, "unit": "%"}, {"measurement": "growth at 0.01 µM", "setting": "[3]", "result": 86, "unit": "%"}, {"measurement": "growth at 0.1 µM", "setting": "[4]", "result": 91, "unit": "%"}, {"measurement": "growth at 0.01 µM", "setting": "[5]", "result": 98, "unit": "%"}, {"measurement": "growth at 1 µM", "setting": "[6]", "result": 29, "unit": "%"}, {"measurement": "growth at 0.01 µM", "setting": "[7]", "result": 88, "unit": "%"}, {"measurement": "growth at 100 µM", "setting": "[8]", "result": 24, "unit": "%"}, {"measurement": "growth at 0.1 µM", "setting": "[9]", "result": 109, "unit": "%"}, {"measurement": "growth at 1 µM", "setting": "[10]", "result": 83, "unit": "%"}, {"measurement": "growth at 0.01 µM", "setting": "[11]", "result": 102, "unit": "%"}, {"measurement": "growth at 0.01 µM", "setting": "[12]", "result": 104, "unit": "%"}, {"measurement": "growth at 1 µM", "setting": "[13]", "result": 93, "unit": "%"}, {"measurement": "growth at 0.01 µM", "setting": "[14]", "result": 111, "unit": "%"}, {"measurement": "growth at 10 µM", "setting": "[15]", "result": 42, "unit": "%"}, {"measurement": "GI50", "setting": "[16]", "result": 5.54, "unit": "µM"}, {"measurement": "TGI", "setting": "[16]", "result": "> 1", "unit": "µM"}, {"measurement": "CC50", "setting": "[16]; [30]", "result": "> 1", "unit": "µM"}, {"measurement": "growth at 0.1 µM", "setting": "[17]", "result": 90, "unit": "%"}, {"measurement": "growth at 10 µM", "setting": "[18]", "result": 54, "unit": "%"}, {"measurement": "GI50", "setting": "[19]", "result": 3.36, "unit": "µM"}, {"measurement": "TGI", "setting": "[19]", "result": 4.88, "unit": "µM"}, {"measurement": "CC50", "setting": "[19]; [30]", "result": "> 1", "unit": "µM"}, {"measurement": "growth at 100 µM", "setting": "[20]", "result": 28, "unit": "%"}, {"measurement": "growth at 10 µM", "setting": "[21]", "result": 15, "unit": "%"}, {"measurement": "growth at 0.1 µM", "setting": "[22]", "result": 101, "unit": "%"}, {"measurement": "growth at 10 µM", "setting": "[23]", "result": 26, "unit": "%"}, {"measurement": "growth at 100 µM", "setting": "[24]", "result": -22, "unit": "%"}, {"measurement": "growth at 1 µM", "setting": "[25]", "result": 87, "unit": "%"}, {"measurement": "growth at 0.1 µM", "setting": "[26]", "result": 107, "unit": "%"}, {"measurement": "growth at 0.01 µM", "setting": "[27]", "result": 101, "unit": "%"}, {"measurement": "growth at 100 µM", "setting": "[28]", "result": 39, "unit": "%"}]}, {"smiles": "Cc1nn(-c2ccc(Cl)cc2)c(=O)n1CCN1CCOCC1", "values": [{"measurement": "GI50", "setting": "[29]", "result": 5.75, "unit": "µM"}, {"measurement": "CC50", "setting": "[29]; read-out: pLC50 (the source's name) (converted)", "result": "> 100", "unit": "µM"}, {"measurement": "TGI", "setting": "[29]; read-out: pTGI", "result": "> 100", "unit": "µM"}]}]}
